# Calls of active or inactive are those of the source. No cut-off for these calls is given here.
# What was measured:
# [1] = system: Aspergillus fumigatus; experiment: Antifungal activity against Aspergillus fumigatus Af293 assessed as abnormal hyphal growth by CLSI method; format: functional; conditions: read-out: MEC
# Method in brief: (§1)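 MEC by CLSI broth microdilution in RPMI 1640. Conidia were incubated with or without drug for 48 h at 37°C, in triplicate.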
# [2] = system: Aspergillus fumigatus; experiment: Antifungal activity against cnaA deficient Aspergillus fumigatus Af293 assessed as abnormal hyphal growth by CLSI method; format: functional; conditions: read-out: MEC; method in brief: as §1
# [3] = system: Aspergillus fumigatus; experiment: Antifungal activity against Aspergillus fumigatus Af293 expressing cnaA gene assessed as abnormal hyphal growth by CLSI method; format: functional; conditions: read-out: MEC; method in brief: as §1
# [4] = system: Aspergillus fumigatus; experiment: Antifungal activity against crzA deficient Aspergillus fumigatus Af293 assessed as abnormal hyphal growth by CLSI method; format: functional; conditions: read-out: MEC; method in brief: as §1
# [5] = system: Aspergillus fumigatus; experiment: Antifungal activity against Aspergillus fumigatus Af293 expressing crzA gene assessed as abnormal hyphal growth by CLSI method; format: functional; conditions: read-out: MEC; method in brief: as §1
# [6] = system: Aspergillus fumigatus; experiment: Antifungal activity against Aspergillus fumigatus H237 assessed as abnormal hyphal growth by CLSI method; format: functional; conditions: read-out: MEC; method in brief: as §1
# [7] = system: Aspergillus fumigatus; experiment: Antifungal activity against rasA deficient Aspergillus fumigatus H237 assessed as abnormal hyphal growth by CLSI method; format: functional; conditions: read-out: MEC; method in brief: as §1
# [8] = system: Aspergillus fumigatus; experiment: Antifungal activity against Aspergillus fumigatus H237 expressing rasA gene assessed as abnormal hyphal growth by CLSI method; format: functional; conditions: read-out: MEC; method in brief: as §1
# [9] = system: Aspergillus fumigatus; experiment: Antifungal activity against Aspergillus fumigatus H237 expressing dominant-active rasA gene assessed as abnormal hyphal growth by CLSI method; format: functional; conditions: read-out: MEC; method in brief: as §1
# [10] = system: Aspergillus fumigatus; experiment: Antifungal activity against cnaA deficient Aspergillus fumigatus Af293 assessed as inhibition of hyphal growth at germling stage at 1 ug/ml by CLSI method; format: functional, organism-based
# Method in brief: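 Conidia were grown as for CLSI susceptibility testing in RPMI 1640 with or without echinocandin (1 μg/ml) for 48 h at 37°C. Hyphal morphology was then examined by bright-field microscopy.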
# [11] = system: Aspergillus fumigatus; experiment: Antifungal activity against rasA deficient Aspergillus fumigatus H237 assessed as decrease in 1, 3-beta-D-glucan cell wall content at 1 ug/ml by aniline blue assay; format: functional, organism-based
# Method in brief: (§2)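 10⁶ conidia/ml were grown in RPMI 1640 with or without drug for 48 h at 37°C, 250 rpm. Hyphae were washed in 0.1 M NaOH and lyophilized. 5 mg was taken into 1 M NaOH, sonicated and heated at 52°C for 30 min. Aniline blue mix (pH 9.5) was added for 30 min at 52°C. Fluorescence was read at ex 405/em 460 nm against a curdlan standard curve. Results are % change in RFU/mg versus untreated wild type, from five independent experiments.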
# [12] = system: Aspergillus fumigatus; experiment: Antifungal activity against cnaA deficient Aspergillus fumigatus Af293 assessed as decrease in 1, 3-beta-D-glucan cell wall content at 1 ug/ml by aniline blue assay; format: functional, organism-based; method in brief: as §2
# [13] = system: Aspergillus fumigatus; experiment: Antifungal activity against crzA deficient Aspergillus fumigatus Af293 assessed as decrease in 1, 3-beta-D-glucan cell wall content at 1 ug/ml by aniline blue assay; format: functional, organism-based; method in brief: as §2
# [14] = system: Aspergillus fumigatus; experiment: Antifungal activity against Aspergillus fumigatus Af293 assessed as decrease in 1, 3-beta-D-glucan cell wall content at 1 ug/ml after 48 hrs by aniline blue assay; format: functional, organism-based; method in brief: as §2
# [15] = system: Aspergillus fumigatus; experiment: Antifungal activity against Aspergillus fumigatus H237 assessed as decrease in 1, 3-beta-D-glucan cell wall content at 1 ug/ml after 48 hrs by aniline blue assay; format: functional, organism-based; method in brief: as §2
# [16] = system: Aspergillus fumigatus; experiment: Antifungal activity against Aspergillus fumigatus H237 expressing dominant-active rasA assessed as decrease in 1, 3-beta-D-glucan cell wall content at 1 ug/ml after 48 hrs by aniline blue assay; format: functional, organism-based; method in brief: as §2
# [17] = system: Aspergillus fumigatus; experiment: Antifungal activity against rasA deficient Aspergillus fumigatus H237 assessed as increase in chitin cell wall content at 1 ug/ml; format: functional, organism-based
# Method in brief: (§3)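 Cultures were grown at 10⁶ conidia/ml in RPMI 1640 with 1 μg/ml drug (single agent or combination) for 48 h at 37°C, 250 rpm. 5 mg of lyophilized mycelium was digested in saturated KOH at 130°C for 1 h, then ethanol-precipitated. Glucosamine was measured by nitrous acid deamination and MBTH/FeCl₃ colour, A650, against a 10 μg/ml glucosamine standard. Output is glucosamine equivalents (μg/ml), from biological triplicate.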
# [18] = system: Aspergillus fumigatus; experiment: Antifungal activity against Aspergillus fumigatus H237 expressing dominant-active rasA assessed as increase in chitin cell wall content at 1 ug/ml; format: functional, organism-based; method in brief: as §3
# [19] = system: Aspergillus fumigatus; experiment: Antifungal activity against Aspergillus fumigatus Af293 assessed as increase in chitin cell wall content at 1 ug/ml after 48 hrs; format: functional, organism-based; method in brief: as §3
# [20] = system: Aspergillus fumigatus; experiment: Antifungal activity against Aspergillus fumigatus H237 assessed as increase in chitin cell wall content at 1 ug/ml after 48 hrs; format: functional, organism-based; method in brief: as §3
# [21] = system: Aspergillus fumigatus; experiment: Antifungal activity against cnaA deficient Aspergillus fumigatus Af293 assessed as increase in chitin cell wall content at 1 ug/ml; format: functional, organism-based; method in brief: as §3
# [22] = system: Aspergillus fumigatus; experiment: Antifungal activity against crzA deficient Aspergillus fumigatus Af293 assessed as increase in chitin cell wall content at 1 ug/ml; format: functional, organism-based; method in brief: as §3
# [23] = system: Candida albicans; experiment: Antifungal activity against Candida albicans SC5314 assessed as increase in chitin cell wall content at 0.125 ug/ml; format: functional
# [24] = system: Aspergillus fumigatus; experiment: Antifungal activity against Aspergillus fumigatus Af293 assessed as increase in calcofluor white staining og conidia at 1 ug/ml after 16 hrs by fluorescence microscopy; format: functional, organism-based
# Method in brief: (§4)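 10³ conidia/ml were grown on coverslips in RPMI 1640 with or without 1 μg/ml drug for 16 h at 37°C. Coverslips were stained with calcofluor white for 5 min at room temperature, rinsed and mounted. Fluorescence microscopy used a UV exposure fixed at 25 ms, set on the untreated wild type.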
# [25] = system: Aspergillus fumigatus; experiment: Antifungal activity against cnaA deficient Aspergillus fumigatus Af293 assessed as increase in calcofluor white staining og conidia at 1 ug/ml after 16 hrss by fluorescence microscopy; format: functional, organism-based; method in brief: as §4
# [26] = system: Aspergillus fumigatus; experiment: Antifungal activity against crzA deficient Aspergillus fumigatus Af293 assessed as increase in calcofluor white staining og conidia at 1 ug/ml after 16 hrss by fluorescence microscopy; format: functional, organism-based; method in brief: as §4
smiles,measurement,setting,value
CC[C@H](C)C[C@H](C)CCCCCCCCC(=O)N[C@H]1C[C@@H](O)[C@@H](NCCN)NC(=O)[C@@H]2[C@@H](O)CCN2C(=O)[C@H]([C@H](O)CCN)NC(=O)[C@H]([C@H](O)[C@@H](O)c2ccc(O)cc2)NC(=O)[C@@H]2C[C@@H](O)CN2C(=O)[C@H]([C@@H](C)O)NC1=O [CASPOFUNGIN],minimal effective concentration,[1],1 µg/mL
same,minimal effective concentration,[2],0.25 µg/mL
same,minimal effective concentration,[3],1 µg/mL
same,minimal effective concentration,[4],0.5 µg/mL
same,minimal effective concentration,[5],1 µg/mL
same,minimal effective concentration,[6],1 µg/mL
same,minimal effective concentration,[7],8 µg/mL
same,minimal effective concentration,[8],1 µg/mL
same,minimal effective concentration,[9],0.25 µg/mL
same,Activity,[10],Active
same,Activity,[11],Active
same,Activity,[12],Active
same,Activity,[13],Active
same,Activity,[14],Active
same,Activity,[15],Active
same,Activity,[16],Active
same,Activity,[17],Active
same,Activity,[18],Active
same,Activity,[19],Active
same,Activity,[20],Active
same,Activity,[21],inactive
same,Activity,[22],inactive
same,fold change (FC),[23],2
same,Activity,[24],inactive
same,Activity,[25],inactive
same,Activity,[26],Active
